Activity calls are given as the source filed them. No cut-off for these calls is given here.
Key:
Salmon testes DNA [1] = experiment: Binding affinity to salmon testes DNA assessed as DNA intercalation by linear flow dichroism analysis; details: Salmonidae
Salmon testes DNA [2] = experiment: Induction of damage in salmon testes DNA at 100 uM in presence of 2.5 to 7.5 J/cm2 UVA irradiation by ethidium bromide dye-based agarose gel electrophoresis analysis; format: nucleic-acid assay; details: salmonidae
Salmonella typhimurium [3] = experiment: Genotoxicity in Salmonella typhimurium TA98 assessed as revertant colonies at 5 uL/plate in presence of Sprague-Dawley rat S9 metabolic activation after 72 hrs by Ames test (reference value: 1); format: toxicity, organism-based; details: salmonella enterica subsp. enterica serovar typhimurium
Salmonella typhimurium [4] = experiment: Genotoxicity in Salmonella typhimurium TA98 assessed as revertant colonies at 50 uL/plate in presence of Sprague-Dawley rat S9 metabolic activation after 72 hrs by Ames test (reference value: 1); format: toxicity, organism-based; details: salmonella enterica subsp. enterica serovar typhimurium
Salmonella typhimurium [5] = experiment: Genotoxicity in Salmonella typhimurium TA98 assessed as revertant colonies at 1 uL/plate in absence of Sprague-Dawley rat S9 metabolic activation after 72 hrs by Ames test (reference value: 1); format: toxicity, organism-based; details: salmonella enterica subsp. enterica serovar typhimurium
Salmonella typhimurium [6] = experiment: Genotoxicity in Salmonella typhimurium TA100 assessed as revertant colonies at 1 uL/plate in absence of Sprague-Dawley rat S9 metabolic activation after 72 hrs by Ames test (reference value: 1); format: toxicity, organism-based; details: salmonella enterica subsp. enterica serovar typhimurium
Salmonella typhimurium [7] = experiment: Genotoxicity in Salmonella typhimurium TA97A assessed as revertant colonies at 50 uL/plate in absence of Sprague-Dawley rat S9 metabolic activation after 72 hrs by Ames test (reference value: 1); format: toxicity, organism-based; details: salmonella enterica subsp. enterica serovar typhimurium
Salmonella typhimurium [8] = experiment: Genotoxicity in Salmonella typhimurium TA100 assessed as revertant colonies at 10 uL/plate in presence of Sprague-Dawley rat S9 metabolic activation after 72 hrs by Ames test (reference value: 1); format: toxicity, organism-based; details: salmonella enterica subsp. enterica serovar typhimurium
Salmonella typhimurium [9] = experiment: Genotoxicity in Salmonella typhimurium TA97A assessed as revertant colonies at 100 uL/plate in presence of Sprague-Dawley rat S9 metabolic activation after 72 hrs by Ames test (reference value: 1); format: toxicity, organism-based; details: salmonella enterica subsp. enterica serovar typhimurium
IB3-1 [10] = experiment: Antiproliferative activity against human IB3-1 cells after 2 days by cell counting analysis; format: cell-based; details: IB3-1, 48 h
How it was run: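 IB3-1 cells from a CF patient (ΔF508/W1282X), immortalized with adeno12/SV40, grown in LHC-8 with 5% FBS and no gentamycin at 37°C/5% CO₂. Treated at 12.5, 25, 50, 100, 200 and 800 µM. Cells counted by Coulter counter after 2 days, with untreated cells in log phase. IC₅₀ is the concentration giving 50% inhibition of cell growth.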

Salmonella typhimurium [11] = experiment: Genotoxicity in Salmonella typhimurium TA1535 assessed as revertant colonies at 10 uL/plate in absence of Sprague-Dawley rat S9 metabolic activation after 72 hrs by Ames test (reference value: 1); format: toxicity, organism-based; details: salmonella enterica subsp. enterica serovar typhimurium
Salmonella typhimurium [12] = experiment: Genotoxicity in Salmonella typhimurium TA100 assessed as revertant colonies at 5 uL/plate in absence of Sprague-Dawley rat S9 metabolic activation after 72 hrs by Ames test (reference value: 1); format: toxicity, organism-based; details: salmonella enterica subsp. enterica serovar typhimurium
Salmonella typhimurium [13] = experiment: Genotoxicity in Salmonella typhimurium TA1535 assessed as revertant colonies at 5 uL/plate in absence of Sprague-Dawley rat S9 metabolic activation after 72 hrs by Ames test (reference value: 1); format: toxicity, organism-based; details: salmonella enterica subsp. enterica serovar typhimurium
Salmonella typhimurium [14] = experiment: Genotoxicity in Salmonella typhimurium TA100 assessed as revertant colonies at 50 uL/plate in absence of Sprague-Dawley rat S9 metabolic activation after 72 hrs by Ames test (reference value: 1); format: toxicity, organism-based; details: salmonella enterica subsp. enterica serovar typhimurium
Salmonella typhimurium [15] = experiment: Genotoxicity in Salmonella typhimurium TA100 assessed as revertant colonies at 100 uL/plate in absence of Sprague-Dawley rat S9 metabolic activation after 72 hrs by Ames test (reference value: 1); format: toxicity, organism-based; details: salmonella enterica subsp. enterica serovar typhimurium
Salmonella typhimurium [16] = experiment: Genotoxicity in Salmonella typhimurium TA98 assessed as revertant colonies at 50 uL/plate in absence of Sprague-Dawley rat S9 metabolic activation after 72 hrs by Ames test (reference value: 1); format: toxicity, organism-based; details: salmonella enterica subsp. enterica serovar typhimurium
IB3-1 [17] = experiment: Inhibition of TNF-alpha induced IL-15 production in human IB3-1 cells at 1 uM preincubated for 5 hrs followed by TNF-alpha stimulation and measured after 24 hrs relative to control; format: functional
How it was run: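 IB3-1 cells (CF patient, ΔF508/W1282X, adeno12/SV40-immortalized) grown in LHC-8 with 5% FBS, no gentamycin, 37°C/5% CO₂; 60% confluent monolayers seeded, compound added after 24 h, 5 h before 80 ng/ml TNF-α, then 24 h further incubation. Cytokines in supernatants measured by Bioplex 27-plex Luminex bead assay: beads, detection antibody, streptavidin–phycoerythrin, 30/30/10 min at room temperature.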

Salmonella typhimurium [18] = experiment: Genotoxicity in Salmonella typhimurium TA100 assessed as revertant colonies at 5 uL/plate in presence of Sprague-Dawley rat S9 metabolic activation after 72 hrs by Ames test (reference value: 1); format: toxicity, organism-based; details: salmonella enterica subsp. enterica serovar typhimurium
Salmonella typhimurium [19] = experiment: Genotoxicity in Salmonella typhimurium TA97A assessed as revertant colonies at 10 uL/plate in absence of Sprague-Dawley rat S9 metabolic activation after 72 hrs by Ames test (reference value: 1); format: toxicity, organism-based; details: salmonella enterica subsp. enterica serovar typhimurium
Homo sapiens = species on record: Homo sapiens; experiment: Inhibition of NF-kappaB (unknown origin) assessed as decrease in NF-kappaB/DNA interaction at 12.5 to 100 uM using 32P-labeled target NF-kappaB double-stranded oligonucleotide after 30 mins by EMSA
How it was run: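 Purified NF-κB p50 (0.1 µl/20 µl, 50 gsu) was combined with 0.25 ng of ³²P-labeled double-stranded NF-κB consensus oligonucleotide. Bound 30 min at room temperature, then run on 6% polyacrylamide in 0.25× TBE at 200 V. IC₅₀ is 50% inhibition of the complex.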

Salmonella typhimurium [20] = experiment: Genotoxicity in Salmonella typhimurium TA97A assessed as revertant colonies at 50 uL/plate in presence of Sprague-Dawley rat S9 metabolic activation after 72 hrs by Ames test (reference value: 1); format: toxicity, organism-based; details: salmonella enterica subsp. enterica serovar typhimurium
Salmonella typhimurium [21] = experiment: Genotoxicity in Salmonella typhimurium TA97A assessed as revertant colonies at 1 uL/plate in presence of Sprague-Dawley rat S9 metabolic activation after 72 hrs by Ames test (reference value: 1); format: toxicity, organism-based; details: salmonella enterica subsp. enterica serovar typhimurium
Salmonella typhimurium [22] = experiment: Genotoxicity in Salmonella typhimurium TA1535 assessed as revertant colonies at 10 uL/plate in presence of Sprague-Dawley rat S9 metabolic activation after 72 hrs by Ames test (reference value: 1); format: toxicity, organism-based; details: salmonella enterica subsp. enterica serovar typhimurium
Salmonella typhimurium [23] = experiment: Genotoxicity in Salmonella typhimurium TA1535 assessed as revertant colonies at 5 uL/plate in presence of Sprague-Dawley rat S9 metabolic activation after 72 hrs by Ames test (reference value: 1); format: toxicity, organism-based; details: salmonella enterica subsp. enterica serovar typhimurium

CCc1cc2c(C(C)C)cc(=O)oc2c2c(C)coc12 was tested, and the Activity (Salmon testes DNA [1]) was “inactive”, the Activity (Salmon testes DNA [2]) was “Not Active” and the T/C (Salmonella typhimurium [3]) was 0.6. For the same molecule, the T/C (Salmonella typhimurium [4]) was 0.7, the T/C (Salmonella typhimurium [5]) was 1.1 and the T/C (Salmonella typhimurium [6]) was 0.8. The T/C (Salmonella typhimurium [7]) was 1.1, the T/C (Salmonella typhimurium [8]) was 1 and the T/C (Salmonella typhimurium [9]) was 1. For the same molecule, the IC50 (IB3-1 [10]) was over 200 µM, the T/C (Salmonella typhimurium [11]) was 0.9 and the T/C (Salmonella typhimurium [12]) was 1. It also gave a T/C (Salmonella typhimurium [13]) of 1.1, a T/C (Salmonella typhimurium [14]) of 0.9 and a T/C (Salmonella typhimurium [15]) of 0.9. For the same molecule, the T/C (Salmonella typhimurium [16]) was 1.2, the inhibition at 1 µM (IB3-1 [17]) was over 20% and the T/C (Salmonella typhimurium [18]) was 1.1. The T/C (Salmonella typhimurium [19]) was 1.2, the inhibition (Homo sapiens) was “Active” and the T/C (Salmonella typhimurium [20]) was 1.2. It also gave a T/C (Salmonella typhimurium [21]) of 1, a T/C (Salmonella typhimurium [22]) of 1.2 and a T/C (Salmonella typhimurium [23]) of 0.9.

— ChEMBL document CHEMBL4152196, “Design, synthesis and biological evaluation of novel trimethylangelicin analogues targeting nuclear factor kB (NF-kB)” (Eur J Med Chem, 2018)
